Values after ≈ are worked out from the molar mass of the structure shown.

Experimental findings from ChEMBL document CHEMBL3091368, “Structure-based design, synthesis, and evaluation of imidazo[1,2-b]pyridazine and imidazo[1,2-a]pyridine derivatives as novel dual c-Met and VEGFR2 kinase inhibitors” (Bioorg Med Chem, 2013) are described below.

Data set [1] can be described thus: Clearance in human liver microsomes at 1 umol/L by HPLC analysis. It counts as ADME. The conditions noted are these: read-out: CLH. In short, it runs like this: (§1)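 Hepatic microsomes at 0.2 mg protein/mL in 50 mmol/L potassium phosphate, pH 7.4, with test compound at 1 µmol/L, incubated at 37 °C. Started by adding an NADPH-generating system (MgCl₂, glucose-6-phosphate, β-NADP⁺, G6P dehydrogenase). Stopped with an equal volume of acetonitrile. Parent compound loss measured by HPLC-UV or LC/MS/MS.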

Data set [2] in a line: Clearance in mouse liver microsomes at 1 umol/L by HPLC analysis. It is filed as ADME, Microsome. Conditions: read-out: CLH. The essentials: as §1
(In general: Liver microsomes are vesicles of endoplasmic reticulum, rich in cytochrome P450 enzymes.)

The nature of data set [3]: Kinetic solubility of the compound in second fluid of disintegration test of Japanese pharmacopoeia containing bile acid at pH 6.8 by HPLC analysis. It is filed as physicochemical. The conditions noted are these: read-out: Kinetic_solubility. The essentials:
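Kinetic solubility in JP second disintegration fluid with bile acid. Compound DMSO solutions added in small volumes to the aqueous buffer and incubated. Precipitate removed by filter-plate filtration, and dissolved compound in the filtrate quantified by HPLC.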

As to `Cc1ccc(C(=O)Nc2ccc(Oc3ccc4nc(NC(=O)C5CC5)cn4c3)c(F)c2)c(=O)n1-c1ccccc1.Cl`, the microsomal CLint at 1 µM was 6 µL/min/mg in data set [1] and 10 µL/min/mg in data set [2]. Besides, the solubility kinetic in data set [3] was > 110 µg/mL.

As to `Cc1ccc(C(=O)Nc2ccc(Oc3ccc4nc(NC(=O)C5CC5)cn4c3)c(F)c2)c(=O)n1-c1ccccc1`, the solubility kinetic in data set [3] stood at 92 µg/mL (≈ 171 µM).

`O=C(Nc1ccc(Oc2ccc3nc(NC(=O)C4CC4)cn3c2)c(F)c1)c1cccn(-c2ccccc2)c1=O`: the microsomal CLint at 1 µM is 5 µL/min/mg in data set [1] and 15 µL/min/mg in data set [2]. Moreover, the solubility kinetic in data set [3] was 4.7 µg/mL (≈ 8.98 µM).

For `Cc1ccc(C(=O)Nc2ccc(Oc3ccc4nc(NC(=O)C5CC5)cn4n3)c(F)c2)c(=O)n1-c1ccccc1`, the microsomal CLint at 1 µM in data set [1] was 11 µL/min/mg; in data set [2] it was 8 µL/min/mg. For the same molecule, the solubility kinetic in data set [3] is > 140 µg/mL.

For `O=C(Nc1ccc(Oc2ccc3nc(NC(=O)C4CC4)cn3n2)c(F)c1)c1cccn(-c2ccccc2)c1=O`, the microsomal CLint at 1 µM in data set [1] amounted to 3 µL/min/mg; in data set [2] it was 11 µL/min/mg. Besides, the solubility kinetic in data set [3] was determined as 3.2 µg/mL (≈ 6.1 µM).
